Source: PMC6088244 (Biochemistry, 2018)
Read-outs that look alike come from different tables or passages of the source.

What was measured:
LPS-induced TNFa release = conditions: read-out: IC50 of LPS-induced TNFa release, cited from earlier work
[1] = Pharmacokinetic properties in mice; assay type: in vivo; conditions: 5 mg/kg
In short: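 Male ICR mice were dosed at 5 mg/kg. The stock dosing sample was 10 mg test compound in 10 ml saline containing 1% DMSO, 40% 2-hydroxypropyl-β-cyclodextrin and 6% Solutol HS 15. It was vortexed and sonicated until fully dissolved.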

mice [2] = assay: Object recognition test; assay type: in vivo; conditions: i.p. 30 min prior to the test; for memory in the object recognition test: Fig. 5A
In short: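 Male ICR mice (22–24 g) were housed at 22–23 °C on a 12-h light-dark cycle with free food and water. Test compound, rolipram or vehicle was given i.p. 30 min before testing. Mice were trained to tell a novel from a familiar object with a 24-hour delay. Exploration times (Tn, Tf) were recorded over 3 min. n = 8–9; one-way ANOVA with Dunnett's post hoc test.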

mice [3] = assay: Open-field test; assay type: in vivo
In short: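 Naive male ICR mice received test compound, rolipram or vehicle by i.p. injection. Thirty minutes later each was placed in the centre of an open-field box with its floor divided into 4 identical squares and explored for 5 min. Line crossings (all four paws over the line) and rears were counted. Means ± S.E., n = 8–9; one-way ANOVA with Dunnett's test.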

PDE4D = conditions: read-out: IC50 against PDE4D; racemic Zl-n-91; cited from earlier work
mice [4] = conditions: at the same dose required for producing a memory-enhancing effect; cited from earlier work
PDE4B2B = PDE4B2B (Homo sapiens, UniProt Q07343); assay: PDE enzymatic assay with 3H-cAMP or 3H-cGMP as substrates; assay type: biochemical; conditions: IC50, PDE4B2B (152–528)
In short: (§1)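 Recombinant PDE catalytic domains incubated at room temperature for 15 min in 20 mM Tris.HCl pH 7.5, 10 mM MgCl2, 0.5 mM DTT, with 3H-cAMP or 3H-cGMP at 20–40k cpm/assay. Stopped with 0.2 M ZnSO4. Product precipitated with 0.2 N Ba(OH)2. Unreacted substrate in supernatant counted by liquid scintillation. Nine inhibitor concentrations tested. Rolipram served as reference.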

PDE2A3 (580–941) = PDE2A3 (580–941) (Homo sapiens, UniProt O00408); assay: as above; assay type: biochemical
In short: as §1

PDE3A1 (665–1141) = PDE3A1 (665–1141) (Homo sapiens, UniProt Q14432); assay: PDE enzymatic assay with 3H-cAMP or 3H-cGMP as substrates; assay type: biochemical
In short: (§2)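 PDE catalytic domains were incubated with 20 mM Tris-HCl pH 7.5, 10 mM MgCl2, 0.5 mM DTT and 3H-cAMP or 3H-cGMP (20–40k cpm/assay) for 15 min at room temperature. The reaction was stopped with 0.2 M ZnSO4, and product was precipitated with 0.2 N Ba(OH)2. Supernatant radioactivity was scintillation-counted. Nine inhibitor concentrations were tested; rolipram was the reference.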

PDE5A1 (535–860) = PDE5A1 (535–860) (Homo sapiens, UniProt O76074); assay: PDE enzymatic assay with 3H-cAMP or 3H-cGMP as substrates; assay type: biochemical
In short: as §1

PDE7A1 (130–482) = PDE7A1 (130–482) (Homo sapiens, UniProt Q13946); assay: as above; assay type: biochemical
In short: as §1

PDE8A1 (480–820) = PDE8A1 (480–820) (Homo sapiens, UniProt O60658); assay: PDE enzymatic assay with 3H-cAMP or 3H-cGMP as substrates; assay type: biochemical
In short: as §2

PDE9A1 (181–506) = PDE9A1 (181–506) (Homo sapiens, UniProt O76083); assay: PDE enzymatic assay with 3H-cAMP or 3H-cGMP as substrates; assay type: biochemical
In short: as §1

PDE10A2 (448–789) = PDE10A2 (448–789) (Homo sapiens, UniProt Q9Y233); assay: PDE enzymatic assay with 3H-cAMP or 3H-cGMP as substrates; assay type: biochemical
In short: as §2

PDE11A4 (563–934) = target: T1, PDE11A4 (563–934) (Homo sapiens, UniProt Q9HCR9); assay: as above; assay type: biochemical
T1 sequence (Q9HCR9 563-933 limits assumed): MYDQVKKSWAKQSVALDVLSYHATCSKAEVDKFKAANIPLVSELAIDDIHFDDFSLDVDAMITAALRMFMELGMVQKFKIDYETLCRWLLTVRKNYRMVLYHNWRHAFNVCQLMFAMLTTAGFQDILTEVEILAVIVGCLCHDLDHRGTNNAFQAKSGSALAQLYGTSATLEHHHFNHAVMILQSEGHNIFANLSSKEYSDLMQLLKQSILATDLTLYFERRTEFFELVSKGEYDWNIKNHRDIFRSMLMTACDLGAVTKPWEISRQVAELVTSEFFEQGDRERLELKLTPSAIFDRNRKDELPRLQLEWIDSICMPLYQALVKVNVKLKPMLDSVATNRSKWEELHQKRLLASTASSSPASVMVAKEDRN
In short: as §2

[5] = doses of 0.01–0.5 mg/kg, 30 min after injection

PDE9A1 (181–506), sequence (O76083 241-566): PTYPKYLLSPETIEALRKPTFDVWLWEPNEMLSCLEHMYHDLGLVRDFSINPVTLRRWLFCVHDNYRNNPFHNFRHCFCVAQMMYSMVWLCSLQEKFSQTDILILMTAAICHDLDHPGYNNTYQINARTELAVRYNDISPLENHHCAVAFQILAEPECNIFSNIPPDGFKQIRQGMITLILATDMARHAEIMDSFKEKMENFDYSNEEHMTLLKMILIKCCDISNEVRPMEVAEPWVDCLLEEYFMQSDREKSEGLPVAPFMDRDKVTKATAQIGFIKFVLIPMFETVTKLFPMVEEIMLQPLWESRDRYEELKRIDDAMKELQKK
PDE2A3 (580–941), sequence (O00408 580-941): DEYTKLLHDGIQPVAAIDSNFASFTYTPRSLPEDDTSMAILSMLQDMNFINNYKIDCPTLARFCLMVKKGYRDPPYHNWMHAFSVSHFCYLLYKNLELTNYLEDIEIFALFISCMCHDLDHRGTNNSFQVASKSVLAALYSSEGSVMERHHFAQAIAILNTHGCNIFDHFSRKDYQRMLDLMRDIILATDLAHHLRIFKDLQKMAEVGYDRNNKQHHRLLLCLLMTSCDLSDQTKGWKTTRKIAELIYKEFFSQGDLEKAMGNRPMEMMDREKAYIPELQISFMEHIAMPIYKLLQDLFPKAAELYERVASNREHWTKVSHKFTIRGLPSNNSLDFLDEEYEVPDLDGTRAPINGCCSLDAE
PDE10A2 (448–789), sequence (Q9Y233 714-1055): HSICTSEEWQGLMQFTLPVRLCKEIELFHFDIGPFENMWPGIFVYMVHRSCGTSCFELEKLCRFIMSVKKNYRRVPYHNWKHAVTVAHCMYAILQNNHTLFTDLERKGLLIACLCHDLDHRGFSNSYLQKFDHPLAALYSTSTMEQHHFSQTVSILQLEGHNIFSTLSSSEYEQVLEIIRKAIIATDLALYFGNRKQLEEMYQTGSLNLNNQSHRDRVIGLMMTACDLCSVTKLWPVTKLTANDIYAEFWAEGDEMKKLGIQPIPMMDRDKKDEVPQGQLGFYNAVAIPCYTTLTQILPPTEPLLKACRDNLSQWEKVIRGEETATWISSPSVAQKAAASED
PDE4B2B, sequence (Q07343 324-700): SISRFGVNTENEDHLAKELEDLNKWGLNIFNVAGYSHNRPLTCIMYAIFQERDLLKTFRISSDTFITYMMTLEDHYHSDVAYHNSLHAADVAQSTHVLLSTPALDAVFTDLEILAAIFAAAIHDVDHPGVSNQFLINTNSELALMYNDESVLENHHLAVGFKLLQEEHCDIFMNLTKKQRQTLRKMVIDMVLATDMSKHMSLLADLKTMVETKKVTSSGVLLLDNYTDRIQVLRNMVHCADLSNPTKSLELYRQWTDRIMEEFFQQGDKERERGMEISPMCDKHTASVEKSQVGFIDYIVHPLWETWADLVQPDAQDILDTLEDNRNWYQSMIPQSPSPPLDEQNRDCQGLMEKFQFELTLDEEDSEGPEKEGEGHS
PDE3A1 (665–1141), sequence (Q14432 665-1141): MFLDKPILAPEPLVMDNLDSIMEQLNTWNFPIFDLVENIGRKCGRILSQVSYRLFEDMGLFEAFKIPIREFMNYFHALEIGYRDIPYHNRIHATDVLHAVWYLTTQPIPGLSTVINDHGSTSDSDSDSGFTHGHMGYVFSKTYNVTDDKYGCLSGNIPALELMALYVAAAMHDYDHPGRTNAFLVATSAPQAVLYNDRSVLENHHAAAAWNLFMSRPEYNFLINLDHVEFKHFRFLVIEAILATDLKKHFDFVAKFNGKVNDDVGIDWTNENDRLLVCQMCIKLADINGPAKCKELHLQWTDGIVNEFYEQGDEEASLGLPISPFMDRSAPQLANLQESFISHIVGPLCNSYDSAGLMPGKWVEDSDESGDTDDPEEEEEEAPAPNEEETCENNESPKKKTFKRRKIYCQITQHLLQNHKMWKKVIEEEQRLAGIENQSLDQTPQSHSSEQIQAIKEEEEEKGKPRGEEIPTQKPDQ
PDE7A1 (130–482), sequence (Q13946 130-482): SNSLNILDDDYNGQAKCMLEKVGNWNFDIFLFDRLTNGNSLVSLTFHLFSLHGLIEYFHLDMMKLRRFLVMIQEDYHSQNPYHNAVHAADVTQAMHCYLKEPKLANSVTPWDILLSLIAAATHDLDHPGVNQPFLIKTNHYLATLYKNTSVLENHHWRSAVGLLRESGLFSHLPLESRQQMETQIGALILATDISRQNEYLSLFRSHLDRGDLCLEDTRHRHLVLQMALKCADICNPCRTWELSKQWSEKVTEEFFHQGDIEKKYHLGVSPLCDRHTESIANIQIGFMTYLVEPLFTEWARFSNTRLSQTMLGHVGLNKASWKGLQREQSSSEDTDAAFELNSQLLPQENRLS
PDE8A1 (480–820), sequence (O60658 480-820): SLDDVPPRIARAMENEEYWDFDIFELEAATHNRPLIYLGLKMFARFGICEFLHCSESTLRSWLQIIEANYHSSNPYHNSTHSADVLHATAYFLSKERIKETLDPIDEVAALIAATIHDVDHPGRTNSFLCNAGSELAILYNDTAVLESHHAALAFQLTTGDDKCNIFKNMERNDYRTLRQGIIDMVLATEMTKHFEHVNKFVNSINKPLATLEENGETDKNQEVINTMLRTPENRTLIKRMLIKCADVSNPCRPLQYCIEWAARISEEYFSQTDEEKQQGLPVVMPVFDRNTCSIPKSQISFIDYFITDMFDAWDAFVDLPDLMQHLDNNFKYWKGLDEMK

For `COc1ccc([C@]2(C#N)CC[C@@H](C(=O)O)CC2)cc1OC1CCCC1` [cilomilast, reference compound], the IC50 (LPS-induced TNFa release; whole blood) is given as > 10 µM.

With `CC(C)CC(=O)c1ccc(OC(F)F)c(OC2CCOC2)c1` (centres unmarked) [Zl-n-91, 1-(4-(difluoromethoxy)-3-((tetrahydrofuran-3-yl)oxy)phenyl)-3-methylbutan-1-one] the “CL(F)” value ([1]; PO, male mice) was 342 mL/min/kg, the “F (bioavailability)” value ([1]; PO, male mice) was 33.3% and the AUC ([1]; male, ICR, mouse, plasma, iv) was 728 ng·h/mL. The AUC(0-t) ([1]; male, ICR, mouse, plasma, iv) was 725 ng·h/mL, the C0 ([1]; male, ICR, mouse, plasma, iv) was 6030 ng/mL and the MRT inf ([1]; male, ICR, mouse, plasma, iv) was 20.4 min. It also gave a Vd ([1]; male, ICR, mouse, plasma, iv) of 2.31 L/kg, a clearance ([1]; male, ICR, mouse, plasma, iv) of 115 mL/min/kg and a half-life ([1]; male, ICR, mouse, plasma, iv) of 37.2 min. The AUC ([1]; male, ICR, mouse, plasma, po) was 244 ng·h/mL, the AUC(0-t) ([1]; male, ICR, mouse, plasma, po) was 241 ng·h/mL and the Cmax ([1]; male, ICR, mouse, plasma, po) was 96.5 ng/mL. For the same compound, the Tmax ([1]; male, ICR, mouse, plasma, po) was 120 min, the Vd/F ([1]; male, ICR, mouse, plasma, po) was 39.9 L/kg and the half-life ([1]; male, ICR, mouse, plasma, po) was 81 min. The “memory in the object recognition test” value (mice [2]) was “enhanced memory”, the locomotor activity (mice [3]) was “not altered” and the sedation (mice [3]; dose of 0.5 mg/kg) was “does not produce sedation”. The line crossings (mice [3]; [5]) was “altered neither”, the rears (mice [3]; [5]) was “altered neither” and the IC50 (PDE4D) was 0.026 µM. For the same compound, the IC50 (LPS-induced TNFa release; whole blood cell) was 0.04 µM.

For `COc1ccc(C2CNC(=O)C2)cc1OC1CCCC1` (centres unmarked) [rolipram], the “increase of discrimination ratio (Tn-Tf)/(Tn+Tf)” value (mice [2]; 0.3 mg/kg, versus vehicle) is given as “about 4 times”, the “memory in the object recognition test” value (mice [2]) is given as “enhanced memory” and the locomotor activity (mice [4]) is given as “decreased locomotor activity”.

Work on `CC(C)CC(=O)c1ccc(OC(F)F)c(O[C@H]2CCOC2)c1` [(S)-Zl-n-91, 1-(4-(difluoromethoxy)-3-((tetrahydrofuran-3-yl)oxy)phenyl)-3-methylbutan-1-one] yielded an IC50 (PDE4B2B) of 0.02 ± 0.004 µM, an IC50 (PDE2A3 (580–941)) of 83 ± 12 µM and an IC50 (PDE3A1 (665–1141)) of 46 ± 3 µM. The IC50 (PDE5A1 (535–860)) was 130 ± 23 µM, the IC50 (PDE7A1 (130–482)) was 17 ± 3 µM and the IC50 (PDE8A1 (480–820)) was 8.6 ± 0.7 µM. The IC50 (PDE9A1 (181–506)) was 84 ± 10 µM, the IC50 (PDE10A2 (448–789)) was 16 ± 1 µM and the IC50 (PDE11A4 (563–934)) was 23 ± 4 µM.
